Test results published in ChEMBL document CHEMBL1811845, “Modulation of GABAA-receptors by honokiol and derivatives: subtype selectivity and structure-activity relationship” (J Med Chem, 2011).

Tests used:
[1] = target: T1, GABA-A receptor; GABA-A site (alpha1/beta2 interface) (Homo sapiens) (UniProt P14867+P47870); assay: Modulation of GABA Aalpha1beta2 receptor expressed in Xenopus laevis oocytes assessed as potentiation of GABA-induced chloride current at holding potential -70 mV at 30 uM by two-microelectrode voltage clamp technique relative to GABA; type: cell-based; conditions: Oocyte
Procedure, shortened: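 Single-concentration screen at 30 μM on α1β2 receptors (cRNA 1:1) in Xenopus oocytes. Enhancement was (I(GABA+compound)/IGABA)−1. DMSO was matched in control and test solutions, maximum 0.3% in the bath.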

[2] = target: T2, GABA-A receptor; GABA-A site (alpha1/beta2 interface) (Homo sapiens, UniProt P14867+P47870); assay: Modulation of GABA Aalpha1beta2 receptor expressed in Xenopus laevis oocytes assessed as potentiation of GABA-induced chloride current at holding potential -70 mV by two-microelectrode voltage clamp technique; type: cell-based, Oocyte
T2 sequence (P14867 whole entry): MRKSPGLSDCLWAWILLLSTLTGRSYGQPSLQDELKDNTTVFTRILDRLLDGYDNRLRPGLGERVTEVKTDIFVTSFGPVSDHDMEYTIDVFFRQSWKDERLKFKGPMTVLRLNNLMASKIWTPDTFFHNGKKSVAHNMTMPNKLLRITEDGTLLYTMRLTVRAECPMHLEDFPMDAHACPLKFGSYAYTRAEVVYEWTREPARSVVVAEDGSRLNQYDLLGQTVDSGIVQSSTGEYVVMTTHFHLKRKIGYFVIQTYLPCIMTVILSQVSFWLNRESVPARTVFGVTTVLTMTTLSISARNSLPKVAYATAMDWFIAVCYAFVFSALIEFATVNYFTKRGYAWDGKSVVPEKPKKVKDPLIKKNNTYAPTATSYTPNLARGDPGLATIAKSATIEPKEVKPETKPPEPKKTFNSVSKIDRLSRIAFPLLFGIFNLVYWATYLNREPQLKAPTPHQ
T2 sequence (P47870 whole entry): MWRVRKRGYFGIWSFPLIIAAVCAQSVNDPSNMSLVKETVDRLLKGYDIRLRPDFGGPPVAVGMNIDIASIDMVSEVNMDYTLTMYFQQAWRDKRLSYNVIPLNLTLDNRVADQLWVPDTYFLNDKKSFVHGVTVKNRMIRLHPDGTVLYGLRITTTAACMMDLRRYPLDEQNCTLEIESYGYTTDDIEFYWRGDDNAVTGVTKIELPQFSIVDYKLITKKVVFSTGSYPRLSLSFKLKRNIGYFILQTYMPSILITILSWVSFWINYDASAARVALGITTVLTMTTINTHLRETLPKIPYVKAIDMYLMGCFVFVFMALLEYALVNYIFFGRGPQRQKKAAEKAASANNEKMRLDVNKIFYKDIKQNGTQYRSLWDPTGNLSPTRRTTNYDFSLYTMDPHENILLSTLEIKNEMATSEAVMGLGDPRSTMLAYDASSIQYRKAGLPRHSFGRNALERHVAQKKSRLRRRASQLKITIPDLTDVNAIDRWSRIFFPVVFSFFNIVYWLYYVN
Procedure, shortened: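 Stage V–VI Xenopus oocytes, defolliculated with 2 mg/mL collagenase, injected with α(1, 2, 3 or 5) and β2 cRNAs mixed 1:1, then kept at 18 °C in ND96 (pH 7.4). Enhancement = I(GABA+compound)/IGABA − 1. Curves were Hill-fitted for EC50. Bath DMSO was at most 0.3%, matched in controls.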

[3] = Octanol-water partition coefficient, log P of the compound; type: physicochemical
[4] = target: T1, GABA-A receptor; GABA-A site (alpha1/beta2 interface) (Homo sapiens); assay: Modulation of GABA Aalpha1beta2 receptor expressed in Xenopus laevis oocytes assessed as potentiation of GABA-induced chloride current at holding potential -70 mV by two-microelectrode voltage clamp technique relative to GABA; type: cell-based; conditions: Oocyte
Procedure, shortened: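 Oocytes were injected with α1, α2, α3 or α5 plus β2 cRNA at a 1:1 ratio and stored at 18 °C in ND96, pH 7.4. Enhancement was (I(GABA+compound)/IGABA)−1, and concentration-response data were Hill-fitted for EC50 and nH. Matched DMSO was ≤0.3%.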

SMILES	Activity [1] [%]	EC50 [2] [µM]	logP ([3]; read-out: logP)	Smax [4] [%]	logP [3]
C=CCc1ccc(O)c(-c2ccc(OC)c(/C=C\C)c2)c1	605	19.7	5.45	1000	
CCCc1ccc(O)c(-c2ccc(OC)c(CCC)c2)c1	1060	12.7	6.01	1440	
C=CCc1ccc(OCCCCC)c(-c2ccc(O)c(CC=C)c2)c1	13		7.27		
C=CCc1ccc(O)c(-c2cc(CC=C)ccc2O)c1 [MAGNOLOL]	357	36.8	5.16	963	
C=CCc1cc(N)c(O)c(-c2ccc(OC)c(CC=C)c2)c1	2180	12.4	4.79	2710	
COc1ccc(-c2cc(CCO)ccc2O)cc1CCO	15	105	2.72	177	
C=CCc1ccc(OCCC)c(-c2ccc(O)c(CC=C)c2)c1	93	14.8	6.38	145	
C=CCc1ccc(OCC)c(-c2ccc(OCC)c(CC=C)c2)c1	14		6.37		
C=CCc1ccc(OC)c(-c2ccc(OC)c(CC=C)c2)c1	110	42.1	5.69	368	
C=CCc1ccc(OC2CC2)c(-c2ccc(OCCC)c(CC=C)c2)c1	339	22	6.38	608	
C=CCc1ccc(OCCCCC)c(-c2ccc(OCCCCC)c(CC=C)c2)c1	1				9.37
COc1ccc(-c2cc(CC(C)O)ccc2O)cc1CC(C)O (stereo unspecified)	68	34.2	3.64	161	
C=CCc1ccc(OCCC)c(-c2ccc(OCCC)c(CC=C)c2)c1	22		7.6		
C=CCc1ccc(O)c(-c2cc(CC=C)ccc2OC)c1	687	54.3	5.43	2800	
C=CCc1cc(-c2cc(CC(C)Br)ccc2O)ccc1OC (stereo unspecified)	1230	8.4	5.99	1340	
C=CCc1cc(-c2ccc(OC)c(CC=C)c2)c(O)c([N+](=O)[O-])c1	120	25	5.4	227	
C=CCc1cc(NC)c(O)c(-c2ccc(OC)c(CC=C)c2)c1	1840	9.3	5.11	2030	
C=CCc1cc(-c2ccc(OC)c(CC=C)c2)c(O)c(N(CC)CC)c1	7		6.06		
C=CCc1cc(-c2ccc(OC)c(CC=C)c2)c(O)c(N(C)C)c1	215	18.5	5.38	326	
C=CCc1ccc(O)c(-c2ccc(OC)c(CC=C)c2)c1 [METHYLHONOKIOL]	822	27.2	5.43	1530	
C=CCc1ccc(O)c(-c2ccc(OCCCCC)c(CC=C)c2)c1	28		7.27		
C=CCc1ccc(O)c(-c2ccc(OCC)c(CC=C)c2)c1	345	59.9	5.77	865	
C=CCc1cccc(-c2cccc(CC=C)c2O)c1O	53	35.2	5.09	148	
C=CCc1cc(-c2ccc(O)c(CC=C)c2)ccc1O	73	23.7	5.16	110	
C=CCc1ccc(O)c(-c2ccc(OC)c(CC(C)Br)c2)c1 (stereo unspecified)	589	16.9	5.99	952	
COc1ccc(-c2cc(CC(O)CO)ccc2O)cc1CC(O)CO (stereo unspecified)	4		1.57		
C=CCc1cc(NCC)c(O)c(-c2ccc(OC)c(CC=C)c2)c1	2140	7.7	5.45	2290	
C=CCc1ccc(OCC)c(-c2ccc(O)c(CC=C)c2)c1	1080	14.3	5.77	1400	
CCCCC=CCc1ccc(O)c(-c2ccc(OC)c(CC=CCCCC)c2)c1 (mixture of isomers)	-2	2	8.36		
